Screening results from PubChem BioAssay.
CRFBP-R2 agonist: agonists of human CRF-binding protein/CRF-R2 receptor complex; HEK293 CRF-R2/CRF-BP, calcium dye fluorescence (FLIPR); percent of saturating CRF peptide response; activation, % at 13.2 µM; hit rate 0.46% among 350,000;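 active means activation of at least 50%, plus an integration ratio under a set limit after plate pattern correction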
DDE Tn7 FP inh: DD(E)-Tn7 binding inhibition, primary FP screen; inhibition, % at 8.3 µM; hit rate 0.13% among 370,000; FP displacement of FITC-Tn7 peptide from fibrin DD(E); 0% = median of compound wells per plate; P02675;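 active means inhibition above the mean of compounds falling within the control limits plus 3 SD of them, cut at about 14% in these data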
Target sequence (P02675 whole entry, looked up): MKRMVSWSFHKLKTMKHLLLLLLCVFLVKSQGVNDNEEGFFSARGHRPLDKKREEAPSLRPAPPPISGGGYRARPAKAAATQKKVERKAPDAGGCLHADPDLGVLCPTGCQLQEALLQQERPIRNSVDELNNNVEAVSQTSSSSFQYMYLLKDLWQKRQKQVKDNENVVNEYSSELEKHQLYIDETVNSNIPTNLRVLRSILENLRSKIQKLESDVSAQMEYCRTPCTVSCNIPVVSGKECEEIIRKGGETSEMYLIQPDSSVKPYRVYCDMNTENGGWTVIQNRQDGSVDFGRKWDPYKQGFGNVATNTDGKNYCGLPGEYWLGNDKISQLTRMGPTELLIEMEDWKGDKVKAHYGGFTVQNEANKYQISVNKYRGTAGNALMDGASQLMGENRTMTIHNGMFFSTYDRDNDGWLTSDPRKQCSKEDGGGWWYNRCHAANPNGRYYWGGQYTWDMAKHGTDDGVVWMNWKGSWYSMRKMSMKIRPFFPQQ
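System: human fibrin DD(E); quantity: Fibrin-DD(E) at 2 µM final; also added: fluorescent Tn7 probe at 0.1 µM; compound dosing: single nominal test concentration of 8.3 µM per compound; schedule: 10 min preincubation, 3 h with tracer, room temperature; detection: fluorescence polarization of the labelled Tn7 tracer; repeats: one replicate per compound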
CRFBP-R2 block: CRF-BP/CRF-R2 complex antagonism; hit rate 0.59% among 350,000; HEK293 CRF-R2/CRF-BP, CRF-induced calcium fluorescence; inhibition, % at 11.8 µM;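 active means inhibition of the ligand-induced calcium signal above about 50% at the single tested concentration, limit read from the data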
DDE Tn6 FP inh: disrupts Tn6 cyclic peptide binding to fibrin D-Dimer-E complex | P02675 | Fibrin DD(E) TRITC-Tn6 fluorescence polarization displacement | AID 720509 | inhibition, % at 8.3 µM | hit rate 0.21% among 370,000;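 active means inhibition above a per-campaign cutoff: mean of compounds within control limits plus 3 SD, cut at about 15% in these data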
DDE Tn6 FP ctr: counter-screen hit for Tn6 peptide-fibrin DD(E) binding disruption. shares compounds with DDE Tn6 FP inh. TRITC-Tn6 fluorescence polarization displacement; 0% = median of compound wells, not DMSO. inhibition, % at 8.3 µM. hit rate 2% among 680. AID 720621;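 active means inhibition above the mean of test compounds lying between the control limits plus 3 SD of those, cut at about 14% in these data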
DDE Tn6 confirm: confirmation of inhibitors of Tn6 binding to human fibrin DD(E); AID 720631; shares compounds with DDE Tn6 FP inh; inhibition, % at 8.3 µM; hit rate 10% among 680; FP displacement of TRITC-Tn6 peptide from DD(E); 0% = per-plate median of test wells;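 active means inhibition above the mean of compounds lying within the control limits plus 3 SD, cut at about 16% in these data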
A number is an active result; - = inactive; . = not tested or not shown. A selection: hits, their analogues and other compounds. The true share with any hit is near 1.2%.

SMILES | CRFBP-R2 agonist | DDE Tn7 FP inh | CRFBP-R2 block | DDE Tn6 FP inh | DDE Tn6 FP ctr | DDE Tn6 confirm
CCN(CC)c1cccc(OCC(=O)N(C)CCC#N)c1 | - | - | - | 88 | - | -
O=C(Nc1nnc(-c2ccccc2Cl)o1)c1ccco1 | - | - | - | - | . | .
Cc1cccc(NC(=O)c2ccc(NS(=O)(=O)c3cccc4cccnc34)cc2)c1 | - | - | - | - | . | .
Cc1cc(S(=O)(=O)NCc2ccccc2)ccc1OCC(=O)N1CCCC1 | - | - | - | - | . | .
O=S(=O)(c1ccc(F)cc1)N1CN(Cc2ccco2)c2nc3ccccc3nc21 | - | - | - | 36 | - | -
CC(C)(C)c1ccc(-c2nnc(SCC3CCCCO3)n2-c2ccc(Cl)cc2)cc1 (stereo not drawn) | . | - | . | - | . | .
CCOc1ccc(CCN2C(=S)N([C@@H](Cc3ccc(O)cc3)CN3CCC[C@@H]3CN3C(=S)NC[C@@H]3CC(C)C)C[C@@H]2Cc2ccc(O)cc2)cc1 | . | - | . | 16 | - | -
CCCCc1cc(=O)oc2c(CN(C)C)c(O)ccc12 | - | - | - | 16 | - | -
CCc1nc2c(OCc3ccc(Cl)cc3Cl)cccn2c1N(C)C(=O)C1CC1 | . | - | . | - | . | .
C#CCCCN([C@H](C(=O)OC)C(C)C)S(=O)(=O)c1ccc(F)cc1Br | . | - | . | - | . | .
CC1(C(=O)NS(=O)(=O)c2ccccc2Cl)CCN1C(=O)c1cccc2ccccc12 (stereo not drawn) | . | - | . | - | . | .
COCCCNC1=C(Cl)C(=O)c2ccccc2C1=O | - | - | - | - | . | .
Cc1ccc(-c2cc(C(=O)NNC(=O)c3csc(N4CCOCC4)n3)c3ccccc3n2)cc1 | - | - | - | - | . | .
C/C(=N\NC(=O)c1ccc(NS(=O)(=O)c2cccs2)cc1)c1ccncc1 | - | - | - | - | . | .
Cc1ccc(S(=O)(=O)N2CN(Cc3ccco3)c3nc4ccccc4nc32)cc1 | - | - | - | - | . | .
CN(C)c1ccc2nc3ccc(=O)cc-3sc2c1 | - | - | - | 146 | - | 70
CC(COc1ccc(OC(F)(F)F)cc1)CN1CCC(C(O)(c2ccccc2)c2ccccc2)CC1 (stereo not drawn) | . | - | . | 22 | - | -
CCc1ccc(OCC(=O)Nc2ccc3oc(=O)ccc3c2)cc1 | - | - | - | 17 | - | -
C=CCn1c(-c2ccc(F)cc2)n[nH]c1=S | - | - | - | 16 | - | -
O=C(C1CCN(S(=O)(=O)c2ccccc2)CC1)N1CCN(c2ccccc2)CC1 | - | - | - | 15 | - | -
O=S(=O)(c1ccccc1)c1cnn(-c2ccccc2)c1-c1ccc(Cl)cc1 | - | - | - | 16 | - | -
O=C(O)c1cn(-c2ccc(N3CCCC3)c(F)c2)c2c(F)c(F)c(F)cc2c1=O | - | - | - | 18 | - | -
COC(=O)C1CN(Cc2ccc(Cl)cc2)CCS(=O)(=O)N1Cc1cn(Cc2ccccc2)nn1 (stereo not drawn) | . | - | . | - | . | .
CC1CC(C)CN(S(=O)(=O)c2ccc3c(c2)oc(=O)n3CC(=O)N(C)Cc2ccccc2)C1 (stereo not drawn) | - | - | - | 15 | - | -
CN(Cc1nccs1)C(=O)c1ccc(OC2CCN(Cc3ccccn3)CC2)cc1 | - | - | - | - | . | .
SMILES | CRFBP-R2 agonist | DDE Tn7 FP inh | CRFBP-R2 block | DDE Tn6 FP inh | DDE Tn6 FP ctr | DDE Tn6 confirm
CC(C)C[C@H]1CN=C(N(C)C)N1CCCCc1ccccc1 | - | - | - | - | . | .
COc1ccc(OC)c(CN2C(=O)COc3ccccc3C2c2nnnn2C2CCCC2)c1 (stereo not drawn) | . | - | . | - | . | .
Cc1ccc(O)c(N=Nc2ccccc2)n1 | - | - | - | 16 | - | -
CC(C)CSC1=NSC2=NC(=O)/C(=C\c3ccccc3)C(=N)N12 | - | - | - | - | . | .
CC1(O)C(c2ccccc2)=Nc2ccccc21 (stereo not drawn) | - | - | - | - | . | .
Cc1c(CN2CCC(C(=O)Nc3ccc(Oc4ccccc4)nc3)CC2)cnn1C | - | - | - | 15 | - | -
CC[C@H](C)/C=C(C)/C=C/C(=O)Cc1cc(O)c(C)c(O)c1C=O | - | - | - | 16 | - | -
Cc1ccc(-n2nc3c(c2NC(=O)c2cccs2)CSC3)cc1 | - | - | - | - | . | .
Cc1ccc(S(=O)(=O)NC(C(=O)Oc2ccc3ccc(=O)oc3c2)c2ccccc2)cc1 (stereo not drawn) | - | - | - | - | . | .
NC(=O)C1CCN(C(=O)COc2ccc3c(c2)oc(=O)c2ccccc23)CC1 | - | - | - | - | . | .
Cc1cc(=O)[nH]c(SCC(=O)Nc2cccc(Cl)c2F)n1 | . | - | . | - | . | .
CC1CCN(S(=O)(=O)c2ccc(C(=O)Nc3nnc(C4CC4)o3)cc2)CC1 | - | - | - | 21 | - | -
Cc1ccc(S(=O)(=O)CCC(=O)OCCOc2cccc(Br)c2)cc1 | - | - | - | 15 | - | -
CCSc1nnc(NC(=O)c2ccc(Br)s2)s1 | - | - | - | - | . | .
O=C(CCNC(=O)c1ccco1)Nc1ccc(C(F)(F)F)cc1 | - | - | - | - | . | .
Oc1ccc(C[C@H]2CNC(=S)N2C[C@H]2CCCN2C[C@H](Cc2ccccc2)N2C[C@H](Cc3ccc(O)cc3)N(CCc3ccccc3)C2=S)cc1 | . | - | . | 17 | - | -
COC(=O)[C@]12C[C@H](CC(=O)N3CCN(C(=O)C4CC4)CC3)C(=O)N(CCc3ccc(OC)c(OC)c3)C1=C[C@H](C(C)(C)C)O[C@@H]2C | . | - | . | - | . | .
CC(COc1ccccc1)CN1CCC(C(O)(c2ccccc2)c2ccccc2)CC1 (stereo not drawn) | . | - | . | - | . | .
CCc1cc2ccc(C)cc2nc1SCC(=O)Nc1cc(OC)c(OC)cc1C(=O)O | - | - | - | - | . | .
CNc1ccc(/C=C2\CSc3ccccc3C2=O)cc1[N+](=O)[O-] | - | - | - | 19 | - | -
COc1ccc(-n2cnc(=S)[nH]c2=S)cc1 | - | - | - | - | . | .
CN(C)C(=O)NCCCC#Cc1ccccc1 | . | - | . | - | . | .
Cc1c(Cc2ccccc2)c(=O)oc2cc(OCC(=O)N3CCC(C(N)=O)CC3)ccc12 | - | - | - | 18 | - | -
